We go through one compound from BindingDB's records for doi:10.1021/jm050851n (University of Arizona, 2006).

The experiment has as its target Mu-type opioid receptor (Rattus norvegicus, UniProt P33535). As to the kind of experiment: Displacement of [3H]DAMGO from rat mu opioid receptor expressed in HN9.10 cells. The method, boiled down: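 Membranes from stably transfected HN9.10 neuroblastoma cells in 50 mM Tris pH 7.4 with bacitracin, bestatin, captopril, PMSF and 1 mg/mL BSA. 50 µg membrane, 10 test concentrations, 1.0 nM [3H]DAMGO (Kd level). Nonspecific binding defined with 10 µM naloxone. Duplicates, 3 h at 25 °C, filtration, scintillation counting. Ki from IC50 by Cheng–Prusoff; at least two independent experiments.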

Mu-type opioid receptor, sequence (P33535 whole entry): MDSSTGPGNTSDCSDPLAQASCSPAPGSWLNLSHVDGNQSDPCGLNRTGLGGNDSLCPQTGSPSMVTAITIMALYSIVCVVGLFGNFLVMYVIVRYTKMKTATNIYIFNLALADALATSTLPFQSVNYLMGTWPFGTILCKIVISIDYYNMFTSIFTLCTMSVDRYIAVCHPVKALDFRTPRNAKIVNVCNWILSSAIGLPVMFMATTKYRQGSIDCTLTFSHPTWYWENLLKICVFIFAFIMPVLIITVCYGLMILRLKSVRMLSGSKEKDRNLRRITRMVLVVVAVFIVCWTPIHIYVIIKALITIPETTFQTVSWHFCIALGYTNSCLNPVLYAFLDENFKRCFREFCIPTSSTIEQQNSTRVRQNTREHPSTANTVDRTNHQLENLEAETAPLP

`CC(=O)N[C@@H](Cc1c[nH]c2ccccc12)C(=O)N[C@@H](CCCCNC(=O)Nc1ccccc1Cl)C(=O)N[C@@H](CC(=O)O)C(=O)N(C)[C@@H](Cc1ccccc1)C(=O)NNC(=O)[C@H](Cc1ccccc1)NC(=O)CNC(=O)[C@@H](C)NC(=O)[C@@H](N)Cc1ccc(O)cc1` [H-Tyr-D-Ala-Gly-Phe-NH-NH-(NMe)Phe-Asp-Lys(Cpac)-Trp-Ac]: the response was half-maximal at 14 nM (EC50).

Broadly, the EC50 is the concentration giving half of the maximal effect. A higher EC50 goes with a need for much substance.
